The species named for test [1] is Mus musculus. The test is described as follows: Inhibitory effect against contraction induced by PGF2-alpha in the isolated mouse uterus at a concentration of 10 E -4 M. The test is classed as functional. The gist of the method:
(§1)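 Uterine strips were equilibrated 30 min, then given two 5-min control responses to PGF2α (10^-7 M), each followed by a 20-min washout. The test agent was in the bath 5 min before 10^-7 M PGF2α was added. The integrated contractile force over 5 min was taken as a % of the mean of the two controls. Agents were dissolved in 0.25 N NaOH and diluted with water to pH 7.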

For test [2], the species on record is Mus musculus. The test is described as follows: Compounds were evaluated for the percent recovery of the contraction induced by PGF2-alpha in the isolated mouse uterus at a concentration 10 E -4 M. The test is classed as functional, tissue-based. In a few lines: (§2)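 Recovery after PGF2α challenge: following a 5-min PGF2α (10^-7 M) response with the test agent present, the tissue was washed 20 min with physiological medium, then re-exposed to 10^-7 M PGF2α for 5 min. The integrated contractile force was expressed as a % of the mean of two initial control PGF2α responses.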

Test [3] is filed under the species Mus musculus. The test is described as follows: Compounds were evaluated for the percent recovery of the contraction induced by PGF2-alpha in the isolated mouse uterus at a concentration 10 E -5 M. The class given is functional. In a few lines: as §2
For test [4], the species on record is Mus musculus. Description: Inhibitory effect against contraction induced by PGF2-alpha in the isolated mouse uterus at a concentration of 10 E -5 M. The class given is functional. The gist of the method:
as §1

The species entered for test [5] is Mus musculus. The test is described as follows: Inhibitory effect against contraction induced by PGF2-alpha in the isolated mouse uterus at a concentration of 10 E -4M. The test is classed as functional. In a few lines:
as §1

Test [6] is filed under the species Mus musculus. The test is described as follows: Compounds were evaluated for the percent recovery of the contraction induced by PGF2-alpha in the isolated mouse uterus at a concentration 3X 10 E -5 M. The test is classed as functional. In a few lines: as §2
The species entered for test [7] is Mus musculus. The test is described as follows: Compounds were evaluated for the percent recovery of the contraction induced by KCL in the isolated mouse uterus at a concentration 10 E -4 M. The class given is functional. The gist of the method:
(§3)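 KCl (54 mM) served as agonist in the uterine strip. After the 5-min KCl response with the test agent present, the tissue was washed 20 min and challenged again with KCl for 5 min. The recovery response was expressed as integrated force, as a % of the mean of two initial control KCl responses.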

For test [8], the species on record is Mus musculus. Description: (§4) Inhibitory effect for the contraction induced by BaCl2 in [Ca2+] free buffer in the isolated mouse uterus at a concentration 10 E -4 M. The class given is functional. In a few lines: (§5)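 BaCl2 (2.2 × 10^-4 M) stimulated the uterine strip, in Ca2+-containing or Ca2+-free buffer. Two 5-min control responses were taken, each with a 20-min washout. The test agent was added 5 min before BaCl2. The integrated contractile force was expressed as a % of the mean control response.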

For test [9], the species on record is Mus musculus. The test is described as follows: Inhibitory effect against contraction induced by KCL in the isolated mouse uterus at a concentration of 10 E -6 M. The test is classed as functional. In a few lines: (§6)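 KCl (54 mM) replaced PGF2α as the stimulus. After 30-min equilibration, two 5-min control KCl responses were taken, each with a 20-min washout. The test agent was then preincubated 5 min before KCl was added. The integrated force over 5 min was expressed as a % of the mean of the two controls. Compounds were in NaOH, neutralised to pH 7.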

For test [10], the species on record is Mus musculus. The test is described as follows: Inhibitory effect against contraction induced by PGF2-alpha in the isolated mouse uterus at a concentration of 10 E -6 M. The class given is functional. The gist of the method: as §1
The species named for test [11] is Mus musculus. Description: Compounds were evaluated for the percent recovery of the contraction induced by KCL in the isolated mouse uterus at a concentration 10 E -6M. The class given is functional. The gist of the method: as §3
The species named for test [12] is Mus musculus. The test is described as follows: Inhibitory effect against contraction induced by KCL in the isolated mouse uterus at a concentration of 10 E -4 M. The class given is functional. The gist of the method:
as §6

The species entered for test [13] is Mus musculus. The test is described as follows: Inhibitory effect against contraction induced by KCL in the isolated mouse uterus at a concentration of 10 E -5 M. The class given is functional. The gist of the method:
as §6

The species named for test [14] is Mus musculus. The test is described as follows: (§7) Inhibitory effect for the contraction induced by BaCl2 in [Ca2+] containing buffer in the isolated mouse uterus at a concentration 10 E -4 M. The class given is functional. In a few lines: as §5
The species named for test [15] is Mus musculus. The test is described as follows: Compounds were evaluated for the percent recovery of the contraction induced by KCL in the isolated mouse uterus at a concentration 10 E -5M. The test is classed as functional. The gist of the method:
as §3

The species named for test [16] is Mus musculus. The test is described as §7. The test is classed as functional. The gist of the method: as §5
This is another data set of the same source.

Test [17] is filed under the species Mus musculus. The test is described as follows: Inhibitory effect against contraction induced by PGF2-alpha in the isolated mouse uterus at a concentration of 3X10 E -5 M. The class given is functional. The gist of the method:
as §1

The species entered for test [18] is Mus musculus. Description: Compounds were evaluated for the percent recovery of the contraction induced by PGF2-alpha in the isolated mouse uterus at a concentration 10 E -6 M. The test is classed as functional. In a few lines: as §2
The species entered for test [19] is Mus musculus. The description is as §4. The test is classed as functional. The gist of the method:
as §5
The source holds these as a separate data set.

Each structure is given as a SMILES string.

Take `CCCC1(CCC(=O)O)Cc2cc(OCc3ccccc3)ccc2C1=O` (stereo not drawn): the inhibition – broadly, the change of the read-out against control, counted positive when it falls – at 100 µM in [1] is 42%. The Recovery stood at 85.3% in test [2] and 85.5% in test [3]. Further, 10 µM produced 6.4% inhibition in test [4].

For the compound `CCC1(CCC(=O)O)Cc2cc(OCc3ccccc3)ccc2C1=O` (stereo not drawn), the Recovery in [2] worked out at 70.4%; in test [3], 69.3%. Further, the inhibition at 10 µM in test [4] was 27.3%. Moreover, the inhibition at 100 µM in test [5] is 44.4%.

On to `CCC[C@@]1(CCC(=O)O)Cc2cc(OCc3ccccc3)c(OCc3ccccc3)cc2[C@H]1O`, for which the Recovery worked out at 79.7% in test [6]; 85.8% in [7]; 82.8% in [2]; 86.1% in test [11]; 81.8% in [3]; 105% in [14]. Besides, the Recovery in test [15] worked out at 84.2%; in [18], 88.7%; in test [19], 39.4%. For the same compound, the inhibition at 100 µM in [1] was 67.1%; in test [8], 88.2%; in test [12] it was 53.2%; in test [16], 48.1%. Further, the inhibition at 1 µM in test [9] was determined as 1.2%; in test [10], 0%. Further, the inhibition at 10 µM was 17.2% in [4] and 9.4% in [13]. Moreover, in test [17], the inhibition at 30 µM amounted to 36.4%.

For the compound `O=C(O)CCC1(CCC(=O)O)Cc2cc(OCc3ccccc3)ccc2C1=O`, the results for the inhibition at 100 µM in [1] and in test [12] were 6.5% and 1.9%, respectively. Moreover, the Recovery in [7] amounted to 105%; in [2], 91.1%; in test [3], 79.9%; in test [15] it was 106%. Further, the inhibition at 10 µM in [4] stood at 10.5%; in test [13], 8.3%.

The compound `CCCCC1(CCC(=O)O)Cc2cc(OCc3ccccc3)ccc2C1O` (stereo not drawn) displayed an inhibition at 100 µM in test [1] of 20.4%. The Recovery was found to be 104% in [2] and 91.7% in test [3]. In addition, the inhibition at 10 µM in test [4] came to 0.5%.

Source of the values: ChEMBL document CHEMBL1122730, “Synthesis and pharmacological evaluation of indanpropionic acids as uterine relaxants” (1984).
